The source of these data is ChEMBL document CHEMBL4715770, “Inhibition of Low Molecular Weight Protein Tyrosine Phosphatase by an Induced-Fit Mechanism” (J Med Chem, 2016).

Experiment [1] is described as follows: Inhibition of His-tagged PTP-H1 (unknown origin) expressed in Escherichia coli BL21 cells using para-nitrophenyl phosphate as substrate incubated for 5 to 10 mins by microplate reader based spectrophotometric analysis. Further details: species or system Homo sapiens. A digest of the protocol:
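Enzyme at 5-20 nM was added to substrate plus a range of inhibitor concentrations and run 5-10 min at room temperature. Quenched with 5N NaOH and p-nitrophenol read at 405 nm (ε 18,000 M-1cm-1), with a no-enzyme background correction. IC50 from curve fitting.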

For experiment [2], the target named is Receptor-type tyrosine-protein phosphatase F (Homo sapiens, UniProt P10586). The experiment in a line: Inhibition of His-tagged LAR (unknown origin) expressed in Escherichia coli BL21 cells using para-nitrophenyl phosphate as substrate incubated for 5 to 10 mins by microplate reader based spectrophotometric analysis.
For experiment [3], the target named is T1, Tyrosine-protein phosphatase non-receptor type 2 (Homo sapiens, UniProt P17706).
T1 sequence (P17706 whole entry): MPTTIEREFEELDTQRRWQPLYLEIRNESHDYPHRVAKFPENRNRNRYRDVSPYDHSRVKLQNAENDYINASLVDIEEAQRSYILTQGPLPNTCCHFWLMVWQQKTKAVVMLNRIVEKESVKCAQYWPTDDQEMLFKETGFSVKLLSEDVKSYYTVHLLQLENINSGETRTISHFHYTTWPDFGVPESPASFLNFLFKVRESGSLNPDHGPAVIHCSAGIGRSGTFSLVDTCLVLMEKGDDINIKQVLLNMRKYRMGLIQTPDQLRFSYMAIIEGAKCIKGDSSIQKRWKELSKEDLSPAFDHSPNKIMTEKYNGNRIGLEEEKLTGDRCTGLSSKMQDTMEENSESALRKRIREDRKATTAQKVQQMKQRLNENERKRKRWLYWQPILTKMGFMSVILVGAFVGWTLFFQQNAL
The experiment in a line: Inhibition of His-tagged TC-PTP (unknown origin) expressed in Escherichia coli BL21 cells using para-nitrophenyl phosphate as substrate incubated for 5 to 10 mins by microplate reader based spectrophotometric analysis.

The target in experiment [4] is Receptor-type tyrosine-protein phosphatase gamma (Homo sapiens, UniProt P23470). The experiment in a line: Inhibition of His-tagged PTPgamma (unknown origin) expressed in Escherichia coli BL21 cells using para-nitrophenyl phosphate as substrate incubated for 5 to 10 mins by microplate reader based spectrophotometric analysis.
Sequence of Receptor-type tyrosine-protein phosphatase gamma (P23470 whole entry): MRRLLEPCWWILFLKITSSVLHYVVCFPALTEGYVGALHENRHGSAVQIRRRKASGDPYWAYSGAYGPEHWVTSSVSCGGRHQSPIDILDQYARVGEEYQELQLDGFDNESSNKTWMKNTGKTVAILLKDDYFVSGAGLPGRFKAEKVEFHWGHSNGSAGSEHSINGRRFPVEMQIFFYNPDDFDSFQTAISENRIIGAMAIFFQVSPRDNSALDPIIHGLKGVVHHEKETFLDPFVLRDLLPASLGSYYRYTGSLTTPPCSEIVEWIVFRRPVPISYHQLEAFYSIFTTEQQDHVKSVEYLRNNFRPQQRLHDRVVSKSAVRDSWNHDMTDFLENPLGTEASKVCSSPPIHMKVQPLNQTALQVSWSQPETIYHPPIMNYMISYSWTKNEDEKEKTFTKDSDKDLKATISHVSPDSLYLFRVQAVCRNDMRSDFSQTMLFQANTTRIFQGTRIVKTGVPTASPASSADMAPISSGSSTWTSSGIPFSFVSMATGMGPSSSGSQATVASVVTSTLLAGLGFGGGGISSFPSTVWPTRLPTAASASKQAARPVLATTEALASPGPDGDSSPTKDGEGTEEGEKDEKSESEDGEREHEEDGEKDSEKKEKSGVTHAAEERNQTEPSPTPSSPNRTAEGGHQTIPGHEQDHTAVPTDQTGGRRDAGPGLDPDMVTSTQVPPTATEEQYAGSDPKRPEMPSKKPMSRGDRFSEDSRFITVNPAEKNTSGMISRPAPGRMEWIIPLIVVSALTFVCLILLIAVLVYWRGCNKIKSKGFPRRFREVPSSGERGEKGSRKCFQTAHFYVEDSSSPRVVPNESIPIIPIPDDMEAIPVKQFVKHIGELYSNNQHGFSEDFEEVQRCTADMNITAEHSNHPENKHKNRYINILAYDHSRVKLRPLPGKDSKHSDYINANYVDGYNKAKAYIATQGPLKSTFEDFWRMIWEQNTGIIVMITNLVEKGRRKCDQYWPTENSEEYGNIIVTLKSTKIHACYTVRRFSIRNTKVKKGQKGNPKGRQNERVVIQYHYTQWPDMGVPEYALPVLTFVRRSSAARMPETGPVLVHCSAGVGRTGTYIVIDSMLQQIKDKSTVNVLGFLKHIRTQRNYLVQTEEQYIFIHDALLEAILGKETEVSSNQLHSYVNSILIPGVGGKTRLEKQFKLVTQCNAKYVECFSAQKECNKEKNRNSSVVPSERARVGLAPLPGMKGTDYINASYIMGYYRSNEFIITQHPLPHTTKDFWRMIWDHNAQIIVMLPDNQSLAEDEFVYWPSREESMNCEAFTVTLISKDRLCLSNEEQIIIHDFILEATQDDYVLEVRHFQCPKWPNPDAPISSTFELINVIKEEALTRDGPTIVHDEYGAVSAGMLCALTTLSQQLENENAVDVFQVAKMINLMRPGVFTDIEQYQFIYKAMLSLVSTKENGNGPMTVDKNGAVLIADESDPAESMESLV
Experiment [5] deals with Receptor-type tyrosine-protein phosphatase S (Homo sapiens, UniProt Q13332). As to the kind of experiment: Inhibition of His-tagged PTPsigma (unknown origin) expressed in Escherichia coli BL21 cells using para-nitrophenyl phosphate as substrate incubated for 5 to 10 mins by microplate reader based spectrophotometric analysis.
Sequence of Receptor-type tyrosine-protein phosphatase S (Q13332 whole entry): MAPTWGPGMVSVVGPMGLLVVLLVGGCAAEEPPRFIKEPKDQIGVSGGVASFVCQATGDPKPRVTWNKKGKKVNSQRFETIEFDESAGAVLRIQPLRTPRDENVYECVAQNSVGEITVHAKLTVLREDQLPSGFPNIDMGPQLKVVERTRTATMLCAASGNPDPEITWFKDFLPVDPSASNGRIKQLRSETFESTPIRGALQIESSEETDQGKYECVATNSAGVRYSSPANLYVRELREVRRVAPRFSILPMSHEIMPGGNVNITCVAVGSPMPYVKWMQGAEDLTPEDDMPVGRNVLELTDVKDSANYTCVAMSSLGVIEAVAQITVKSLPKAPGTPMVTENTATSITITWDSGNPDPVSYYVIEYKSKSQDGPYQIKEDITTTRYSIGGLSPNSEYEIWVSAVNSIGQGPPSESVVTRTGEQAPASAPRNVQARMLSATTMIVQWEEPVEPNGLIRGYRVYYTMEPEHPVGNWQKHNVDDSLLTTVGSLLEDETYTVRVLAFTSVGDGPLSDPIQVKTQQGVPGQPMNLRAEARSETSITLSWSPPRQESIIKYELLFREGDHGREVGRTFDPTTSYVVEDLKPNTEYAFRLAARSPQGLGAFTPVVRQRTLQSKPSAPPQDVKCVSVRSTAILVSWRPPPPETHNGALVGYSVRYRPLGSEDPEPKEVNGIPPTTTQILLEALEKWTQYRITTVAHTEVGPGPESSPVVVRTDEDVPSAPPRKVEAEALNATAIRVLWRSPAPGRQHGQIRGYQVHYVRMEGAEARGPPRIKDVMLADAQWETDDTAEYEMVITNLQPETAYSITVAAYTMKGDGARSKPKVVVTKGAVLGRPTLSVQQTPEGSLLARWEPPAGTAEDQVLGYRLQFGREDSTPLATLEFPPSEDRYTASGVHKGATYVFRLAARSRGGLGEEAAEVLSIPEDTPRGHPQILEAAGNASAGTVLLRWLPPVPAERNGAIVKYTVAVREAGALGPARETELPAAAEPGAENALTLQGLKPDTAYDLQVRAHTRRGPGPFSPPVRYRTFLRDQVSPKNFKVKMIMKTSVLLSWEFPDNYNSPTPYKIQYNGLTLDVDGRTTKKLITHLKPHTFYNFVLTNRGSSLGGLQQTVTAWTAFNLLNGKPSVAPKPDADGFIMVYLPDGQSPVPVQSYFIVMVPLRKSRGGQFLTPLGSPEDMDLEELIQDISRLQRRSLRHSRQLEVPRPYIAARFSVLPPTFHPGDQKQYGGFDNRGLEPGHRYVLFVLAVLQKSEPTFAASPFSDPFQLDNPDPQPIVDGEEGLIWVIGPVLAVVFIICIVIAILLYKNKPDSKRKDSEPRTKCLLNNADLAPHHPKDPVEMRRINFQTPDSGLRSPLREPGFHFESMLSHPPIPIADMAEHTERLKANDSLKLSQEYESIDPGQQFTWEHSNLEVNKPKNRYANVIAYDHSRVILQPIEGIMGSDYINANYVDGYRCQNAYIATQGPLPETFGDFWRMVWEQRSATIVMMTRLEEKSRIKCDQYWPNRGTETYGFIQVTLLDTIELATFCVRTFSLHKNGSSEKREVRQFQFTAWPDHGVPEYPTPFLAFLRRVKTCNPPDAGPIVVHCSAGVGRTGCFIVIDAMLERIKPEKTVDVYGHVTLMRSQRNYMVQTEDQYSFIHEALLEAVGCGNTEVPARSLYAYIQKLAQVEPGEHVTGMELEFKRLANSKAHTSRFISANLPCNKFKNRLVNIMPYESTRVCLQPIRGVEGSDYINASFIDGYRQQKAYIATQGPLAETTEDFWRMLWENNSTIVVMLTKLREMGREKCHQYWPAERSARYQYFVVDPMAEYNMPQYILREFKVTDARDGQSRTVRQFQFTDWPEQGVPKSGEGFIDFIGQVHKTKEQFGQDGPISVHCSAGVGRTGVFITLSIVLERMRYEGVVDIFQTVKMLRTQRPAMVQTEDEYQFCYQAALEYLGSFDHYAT
In experiment [6] the target is Receptor-type tyrosine-protein phosphatase beta (Homo sapiens, UniProt P23467). As to the kind of experiment: Inhibition of His-tagged PTPbeta (unknown origin) expressed in Escherichia coli BL21 cells using para-nitrophenyl phosphate as substrate incubated for 5 to 10 mins by microplate reader based spectrophotometric analysis.
For experiment [7], the target named is T2, Tyrosine-protein phosphatase non-receptor type 1 (Homo sapiens, UniProt P18031).
T2 sequence (P18031 whole entry): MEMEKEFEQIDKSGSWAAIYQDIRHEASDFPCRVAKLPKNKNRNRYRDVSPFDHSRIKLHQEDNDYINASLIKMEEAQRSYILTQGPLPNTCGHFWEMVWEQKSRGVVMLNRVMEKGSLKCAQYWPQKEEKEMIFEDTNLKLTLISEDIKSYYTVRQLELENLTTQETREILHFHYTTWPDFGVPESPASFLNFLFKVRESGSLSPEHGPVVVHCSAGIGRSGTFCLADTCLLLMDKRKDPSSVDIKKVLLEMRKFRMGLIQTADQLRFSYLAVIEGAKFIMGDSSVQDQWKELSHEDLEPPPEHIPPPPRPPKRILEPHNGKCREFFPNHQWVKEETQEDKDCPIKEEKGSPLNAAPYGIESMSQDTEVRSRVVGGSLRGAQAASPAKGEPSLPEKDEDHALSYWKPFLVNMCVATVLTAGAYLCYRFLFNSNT
As to the kind of experiment: Inhibition of His-tagged PTP1B (unknown origin) expressed in Escherichia coli BL21 cells using para-nitrophenyl phosphate as substrate incubated for 5 to 10 mins by microplate reader based spectrophotometric analysis.

The target of experiment [8] is T3, Tyrosine-protein phosphatase non-receptor type 12 (Homo sapiens, UniProt Q05209).
T3 sequence (Q05209 whole entry): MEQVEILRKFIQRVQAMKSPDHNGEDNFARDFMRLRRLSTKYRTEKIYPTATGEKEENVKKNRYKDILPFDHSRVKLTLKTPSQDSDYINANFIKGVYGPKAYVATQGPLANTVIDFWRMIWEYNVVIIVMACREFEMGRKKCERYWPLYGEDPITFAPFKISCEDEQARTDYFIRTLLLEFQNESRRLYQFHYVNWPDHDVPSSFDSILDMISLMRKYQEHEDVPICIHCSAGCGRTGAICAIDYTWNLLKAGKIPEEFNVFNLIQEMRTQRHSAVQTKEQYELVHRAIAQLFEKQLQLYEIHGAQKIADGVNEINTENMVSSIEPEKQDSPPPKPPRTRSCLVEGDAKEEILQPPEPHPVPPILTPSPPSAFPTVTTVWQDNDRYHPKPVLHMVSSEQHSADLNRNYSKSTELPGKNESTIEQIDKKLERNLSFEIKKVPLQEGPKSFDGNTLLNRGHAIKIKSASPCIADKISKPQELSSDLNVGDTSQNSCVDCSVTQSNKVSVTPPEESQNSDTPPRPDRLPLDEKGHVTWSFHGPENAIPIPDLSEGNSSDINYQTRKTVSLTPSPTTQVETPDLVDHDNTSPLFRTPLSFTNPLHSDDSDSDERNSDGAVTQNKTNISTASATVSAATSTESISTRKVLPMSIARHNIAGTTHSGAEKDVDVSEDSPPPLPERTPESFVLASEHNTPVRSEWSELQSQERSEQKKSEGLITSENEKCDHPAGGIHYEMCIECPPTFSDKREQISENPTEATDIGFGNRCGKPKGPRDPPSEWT
As to the kind of experiment: Inhibition of His-tagged PTP-PEST (unknown origin) expressed in Escherichia coli BL21 cells using para-nitrophenyl phosphate as substrate incubated for 5 to 10 mins by microplate reader based spectrophotometric analysis.

Structures are written as SMILES.

What is called IC50 is the point on the concentration scale where inhibition reaches its midpoint. Higher therefore signals weaker potency in that assay.

On to `O=C(Nc1ccc(OCc2ccccc2)c(Cl)c1)C(c1ccccc1)S(=O)(=O)O` (configuration not stated), for which the IC50 in experiment [1], in experiment [2], in experiment [3], in experiment [4], in experiment [5] and in experiment [6] was more than 200 µM throughout.

As to `O=C(Nc1nc2ccc([N+](=O)[O-])cc2s1)C(c1ccccc1)S(=O)(=O)O` (configuration not stated), the IC50 in experiment [7], in experiment [1], in experiment [2], in experiment [3], in experiment [4] and in experiment [8] was more than 100 µM in each case. The IC50 in experiment [5] and in experiment [6] was more than 100 µM throughout.

On to `O=C(Nc1cc(C(F)(F)F)cc(C(F)(F)F)c1)C(c1ccccc1)S(=O)(=O)O` (configuration not stated), for which the IC50 in experiment [7] is more than 200 µM; in experiment [1], more than 200 µM; in experiment [2], more than 200 µM; in experiment [3], more than 200 µM; in experiment [4], more than 200 µM; in experiment [8] it was 66.9 µM. Moreover, the IC50 in experiment [5] and in experiment [6] was more than 200 µM throughout.

Take `Cc1c(Br)cc(NC(=O)C(c2ccccc2)S(=O)(=O)O)cc1Br` (configuration not stated): the IC50 in experiment [7], in experiment [1], in experiment [2], in experiment [3], in experiment [4] and in experiment [5] was more than 200 µM throughout. Moreover, the IC50 in experiment [6] was more than 200 µM.

As for `O=C(Nc1ccc(-n2ccnc2)cc1)C(c1ccccc1)S(=O)(=O)O` (configuration not stated), the IC50 in experiment [7], in experiment [1], in experiment [2], in experiment [3], in experiment [4] and in experiment [8] was more than 100 µM in each case. The IC50 in experiment [5] and in experiment [6] was more than 100 µM in each case.
